Measurements pooled from the literature.
Target: Insulin receptor-related protein (INSRR, Homo sapiens, UniProt P14616)

Compound | effect on | technique | tested at | remaining binding [%]
F[C@@H]1CCN(c2nccc(-c3cnn4ncccc34)n2)C1 | binding | – | 1 µM | 100
O=C(NCC1CCOCC1)c1n[nH]cc1NC(=O)c1c(F)cccc1F | binding | competition with immobilised ligand | 1 µM | 88
O=C(c1ccc(Nc2ncc(Cl)c(-c3cc4ccccc4s3)n2)cc1)N1CCC(N2CCCC2)CC1 | binding | competition with immobilised ligand | 1 µM | 25
CN(C)c1nccc(-c2cnc3ncccn23)n1 | binding | – | 1 µM | 82
C[C@@H]1CN(c2cc(-c3nn(C)c4ccc(OC5(C)CC5)cc34)ncn2)C[C@H](C)O1 | cell-free assay | competition with immobilised ligand | 1 µM | 91
O=C(c1ccc(Nc2ncc(Cl)c(-c3ccc(Cl)s3)n2)cc1)N1CCC(N2CCCC2)CC1 | binding | competition with immobilised ligand | 1 µM | 23
CN(C)c1ncc(F)c(-c2cnn3ncccc23)n1 | binding | – | 1 µM | 100
Nc1ncc2c(n1)-c1c([nH]c3ccc(C#CC4CC4)cc13)CCCC2 | binding | competition with immobilised ligand | 1 µM | 98
c1cnn2ncc(-c3ccnc(N4CCC45COC5)n3)c2c1 | binding | – | 1 µM | 93
O=C(c1ccc(Nc2nccc(-c3cc4ccccc4s3)n2)cc1)N1CCC(N2CCCC2)CC1 | binding | competition with immobilised ligand | 1 µM | 99
CCC(=O)N[C@H]1CC[C@@H](C(=O)N(C)c2ccc(-c3nc4ccccc4o3)cc2)C1 | cell-free assay | competition with immobilised ligand | 1 µM | 100
COc1cnc(Nc2cccc(S(N)(=O)=O)c2)nc1N1CCN(c2ccccc2)CC1 | binding | competition with immobilised ligand | 1 µM | 100
O=C(NCCCC1CCCCC1)c1ccc(CNC(=O)c2cnn(-c3ccccc3)c2C(F)(F)F)cc1 | cell-free assay | competition with immobilised ligand | 0.1 µM | 100
C=CC(=O)N1CCC(C(=O)NCC(=O)N2CCN(c3nc(-c4cnc(N)nc4C(F)F)nc(N4CCOCC4)n3)CC2)CC1 | binding | competition with immobilised ligand | 1 µM | 96
Cc1nc(C2CCN(C(=O)c3ccc(OC(F)(F)F)cc3N)CC2)c2ncc(N3CCN(C)CC3)cc2n1 | cell-free assay | competition with immobilised ligand | 1 µM | 100
N[C@H]1CCN(c2nccc(-c3cnn4ncccc34)n2)C1 | binding | – | 1 µM | 97
C[C@@]1(Cc2ccc(C#N)cc2)C(=O)N(c2cc(Cl)cc(Cl)c2)c2ncc(C(=O)NC3(c4nc(C5CCC5)no4)CC3)n21 | cell-free assay | competition with immobilised ligand | 1 µM | 100
COc1cnc(Nc2cccc(S(N)(=O)=O)c2)nc1N1CCN(c2ccccc2)C(=O)C1 | binding | competition with immobilised ligand | 1 µM | 100
COc1ccnn2ncc(-c3ccnc(N(C)C)n3)c12 | binding | – | 1 µM | 99
CNCc1ccccc1-c1csc([C@@H](C)Nc2nc(C)nc3cc(OC)c(OC)cc23)c1 | cell-free assay | competition with immobilised ligand | 1 µM | 95
CC1CCCN1c1nccc(-c2cnn3ncccc23)n1 (stereo not shown) | binding | – | 1 µM | 100
CN(C)C(=O)Cn1cc(-c2nc(C3(c4ccc(-c5cnc(N)nc5)cc4)CC3)no2)cn1 | cell-free assay | competition with immobilised ligand | 1 µM | 100
